Data on one compound can be found in ChEMBL document CHEMBL2086252, “Syntheses and evaluation of anticonvulsant activity of novel branched alkyl carbamates” (J Med Chem, 2012).

Active and inactive are the calls of the source. The rule behind the calls is not given here.

Data set [1] deals with Rattus norvegicus. As to the kind of experiment: Anticonvulsant activity in Sprague-Dawley albino rat assessed as protection against pilocarpine-induced status epilepticus at 65 mg/kg, ip. Type of data set: functional, organism-based. On the set-up: dose 65 mg/kg. The method in brief:
(§1)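 Pilocarpine status epilepticus model in rats. Number and severity of convulsive seizures were observed behaviourally.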

The subject of data set [2] is Mus musculus. The data set is described as follows: Anticonvulsant activity in albino CF1 mouse assessed as protection against maximal electroshock-induced seizures at 300 mg/kg, ip after 4 hrs. Type of data set: functional, organism-based. Also on record: dose 300 mg/kg. The method in brief:
(§2)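 Mice dosed ip at 30, 100 or 300 mg/kg, then tested 0.5 h and 4 h after administration in the MES or scMet test. Protection was recorded as animals protected over animals tested. Neurotoxicity was recorded as motor impairment or sedation, as animals affected over animals tested.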
A general note: In the maximal electroshock model the usual endpoint is tonic extension of the hind limbs.

The test system of data set [3] is Mus musculus. As to the kind of experiment: Anticonvulsant activity in albino CF1 mouse assessed as protection against maximal electroshock-induced seizures at 30 mg/kg, ip after 4 hrs. On the set-up: dose 30 mg/kg. Type of data set: functional, organism-based. The method in brief:
as §2

For data set [4], the system named is Mus musculus. The data set is described as follows: Anticonvulsant activity in albino CF1 mouse assessed as protection against maximal electroshock-induced seizures at 100 mg/kg, ip after 0.5 hrs. On the set-up: dose 100 mg/kg. In kind it is functional, organism-based. The method in brief:
as §2

The test system of data set [5] is Mus musculus. The data set is described as follows: Protective index, ratio of TD50 for ip dosed albino CF1 mouse by rotarod test to ED50 for ip dosed albino CF1 mouse by 6 Hz psychomotor seizure test. In kind it is functional. The method in brief: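 Protective index calculated as TD50/ED50, with TD50 and ED50 taken from the same species and dosing route.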
In data set [6] the test system is Mus musculus. The data set is described as follows: Anticonvulsant activity in albino CF1 mouse assessed as protection against subcutaneous metrazol-induced seizures at 300 mg/kg, ip after 0.5 hrs. In kind it is functional, organism-based. Also on record: dose 300 mg/kg. The method in brief:
as §2

Data set [7] relates to Rattus norvegicus. As to the kind of experiment: Neurotoxicity in pilocarpine-induced status epilepticus Sprague-Dawley albino rat model assessed as minimal motor impairment at 300 mg/kg, ip after 0.25 hr by rotarod test. The note with it: in vivo. Also on record: dose 300 mg/kg, route intraperitoneal. In kind it is toxicity, organism-based. The method in brief: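 Rat pilocarpine status epilepticus model: test carbamate given at 0 or 30 min after the first observed Racine stage 3 motor seizure, which marks SE onset. Neurotoxicity was scored within the same model.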
A general note: The rotarod test checks motor coordination on a turning rod.

For data set [8], the system named is Mus musculus. The data set is described as follows: Anticonvulsant activity in ip dosed albino CF1 mouse assessed as protection against maximal electroshock-induced seizures. In kind it is functional. The method in brief: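 Quantitative testing: rats dosed orally or ip in MES and scMet tests, and mice dosed ip, including the 6 Hz (32 mA) psychomotor seizure test. ED50 and TD50 were reported in mg/kg with ranges in parentheses. Protective index was calculated as TD50/ED50.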

Data set [9] deals with Mus musculus. As to the kind of experiment: Anticonvulsant activity in albino CF1 mouse assessed as protection against maximal electroshock-induced seizures at 300 mg/kg, ip after 0.5 hrs. Type of data set: functional, organism-based. Also on record: dose 300 mg/kg. The method in brief: as §2
Data set [10] has as its system Mus musculus. The data set is described as follows: Anticonvulsant activity in albino CF1 mouse assessed as protection against maximal electroshock-induced seizures at 100 mg/kg, ip after 4 hrs. Type of data set: functional, organism-based. Also on record: dose 100 mg/kg. The method in brief: as §2
In data set [11] the test system is Mus musculus. As to the kind of experiment: Anticonvulsant activity in albino CF1 mouse assessed as protection against maximal electroshock-induced seizures at 30 mg/kg, ip after 0.5 hrs. In kind it is functional, organism-based. On the set-up: dose 30 mg/kg. The method in brief: as §2
Data set [12] deals with Rattus norvegicus. As to the kind of experiment: Anticonvulsant activity in ip dosed Sprague-Dawley albino rat assessed as protection against pilocarpine-induced status epilepticus after 0.5 hrs. In kind it is functional. The method in brief: as §1
For data set [13], the system named is Mus musculus. As to the kind of experiment: Neurotoxicity in albino CF1 mouse assessed as minimal motor impairment at 30 mg/kg, ip after 4 hrs by rotarod test. In kind it is toxicity, organism-based. On the set-up: dose 30 mg/kg, route intraperitoneal. The note with it: in vivo. The method in brief:
as §2

Data set [14] relates to Rattus norvegicus. The data set is described as follows: Neurotoxicity in pilocarpine-induced status epilepticus Sprague-Dawley albino rat model assessed as minimal motor impairment at 100 mg/kg, ip after 0.25 hr by rotarod test. The note with it: in vivo. In kind it is toxicity, organism-based. Also on record: dose 100 mg/kg, route intraperitoneal.
The test system of data set [15] is Mus musculus. As to the kind of experiment: Anticonvulsant activity in albino CF1 mouse assessed as protection against subcutaneous metrazol-induced seizures at 300 mg/kg, ip after 4 hrs. Also on record: dose 300 mg/kg. Type of data set: functional, organism-based. The method in brief: as §2
Data set [16] relates to Rattus norvegicus. As to the kind of experiment: Neurotoxicity in Sprague-Dawley albino rat assessed as minimal motor impairment at 30 mg/kg, po by rotarod test. In kind it is toxicity, organism-based. On the set-up: dose 30 mg/kg, route oral. The note with it: in vivo. The method in brief: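 Rats dosed orally. Anti-MES protection was scored as animals protected over animals tested at each time after dosing. Neurotoxicity was scored as motor impairment or sedation, as animals affected over animals tested.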

Consider `CCC(COC(N)=O)C(C)C` (racemic), for which the outcome in the data set with Rattus norvegicus [1], in the data set with Mus musculus [6] and in the data set with Mus musculus [9] was Active. Also, the result with Mus musculus [2], in the data set on Mus musculus [3], in the data set with Mus musculus [4], in the data set with Mus musculus [10], with Mus musculus [11] and in the data set on Mus musculus [15] was inactive. For the same compound, the “Ratio TD50/ED50” value in the data set with Mus musculus [5] was 4.4. Also, the Activity entry in the data set with Rattus norvegicus [7] is “Toxic”; in the data set with Mus musculus [13], “Non-toxic”; in the data set on Rattus norvegicus [14] it was “Toxic”; in the data set with Rattus norvegicus [16], “Non-toxic”. In addition, the figures for the ED50 with Mus musculus [8] and with Rattus norvegicus [12] were 103 mg/kg and 81 mg/kg, respectively. The ED97 in the data set on Rattus norvegicus [12] stood at 114 mg/kg.

One may read the ED50 as the dose at which the effect has come halfway, by size or by number of responders.
